Laboratory results reported in ChEMBL document CHEMBL4842351, “Synthesis and evaluation of novel and potent protease activated receptor 4 (PAR4) antagonists based on a quinazolin-4(3H)-one scaffold” (Eur J Med Chem, 2021).
Active and inactive are the calls of the source. The calls are words filed in the database; no cut-off is given here.

Experiments:
[1] = biological target: T1, Proteinase-activated receptor 4 (Homo sapiens, UniProt Q96RI0); experiment: Antagonist activity at human PAR4 expressed in Ga15-HEK293 cells assessed as reduction in PAR4 AP AYPGKF-NH2-induced cytosolic calcium incubated for 24 hrs by FLIPR - calcium mobilization assay; assay type: functional, cell-based
T1 sequence (Q96RI0 whole entry): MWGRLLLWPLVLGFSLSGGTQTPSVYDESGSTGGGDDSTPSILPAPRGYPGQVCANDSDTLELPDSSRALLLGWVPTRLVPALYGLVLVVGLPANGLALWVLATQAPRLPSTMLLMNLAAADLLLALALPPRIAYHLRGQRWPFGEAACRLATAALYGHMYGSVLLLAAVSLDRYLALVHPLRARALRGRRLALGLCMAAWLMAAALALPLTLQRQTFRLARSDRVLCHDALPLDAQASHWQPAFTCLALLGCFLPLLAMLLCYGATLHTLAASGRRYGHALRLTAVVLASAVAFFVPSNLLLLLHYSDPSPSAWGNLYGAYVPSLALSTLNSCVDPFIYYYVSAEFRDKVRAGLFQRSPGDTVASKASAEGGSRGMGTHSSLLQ
How it was run: (§1)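 HEK293/Gα15 cells stably expressing human PAR1, PAR2 or PAR4, seeded at 45,000 cells/well and grown for 24 h at 37 °C, 5% CO₂. Cells loaded with calcium dye for 60 min at 37 °C in the dark. Compounds diluted from DMSO in HBSS and preincubated in the dark at room temperature. Agonists: SFFLRR (PAR1), 2-furoyl-LIGRLO-NH₂ (PAR2), AYPGKF-NH₂ (PAR4). Fluorescence read on FLIPR; 10-point half-log curves; mean of ≥2 determinations.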

[2] = biological target: T2, Proteinase-activated receptor 1 (Homo sapiens, UniProt P25116); experiment: Antagonist activity at human PAR1 expressed in Ga15-HEK293 cells assessed as reduction in PAR1 AP SFFLRR-NH2-induced cytosolic calcium incubated for 24 hrs by FLIPR - calcium mobilization assay; assay type: functional, cell-based; how it was run: as §1
T2 sequence (P25116 whole entry): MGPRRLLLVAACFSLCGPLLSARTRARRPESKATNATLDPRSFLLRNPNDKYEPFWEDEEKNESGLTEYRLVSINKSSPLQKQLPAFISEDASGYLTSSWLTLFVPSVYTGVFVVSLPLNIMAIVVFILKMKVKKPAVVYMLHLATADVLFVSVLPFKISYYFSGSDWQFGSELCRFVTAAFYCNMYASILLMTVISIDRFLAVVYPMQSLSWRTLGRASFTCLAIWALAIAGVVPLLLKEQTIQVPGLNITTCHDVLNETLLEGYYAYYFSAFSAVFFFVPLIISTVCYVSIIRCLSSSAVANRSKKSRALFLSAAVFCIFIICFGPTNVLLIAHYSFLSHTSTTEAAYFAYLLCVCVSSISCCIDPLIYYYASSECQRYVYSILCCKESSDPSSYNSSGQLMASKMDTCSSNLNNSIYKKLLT

[3] = biological target: T3, Proteinase-activated receptor 2 (Homo sapiens, UniProt P55085); experiment: Antagonist activity at human PAR2 expressed in Ga15-HEK293 cells assessed as reduction in PAR2 AP 2-furoyl-LIGRLO-NH2-induced cytosolic calcium incubated for 24 hrs by FLIPR - calcium mobilization assay; assay type: functional, cell-based; how it was run: as §1
T3 sequence (P55085 whole entry): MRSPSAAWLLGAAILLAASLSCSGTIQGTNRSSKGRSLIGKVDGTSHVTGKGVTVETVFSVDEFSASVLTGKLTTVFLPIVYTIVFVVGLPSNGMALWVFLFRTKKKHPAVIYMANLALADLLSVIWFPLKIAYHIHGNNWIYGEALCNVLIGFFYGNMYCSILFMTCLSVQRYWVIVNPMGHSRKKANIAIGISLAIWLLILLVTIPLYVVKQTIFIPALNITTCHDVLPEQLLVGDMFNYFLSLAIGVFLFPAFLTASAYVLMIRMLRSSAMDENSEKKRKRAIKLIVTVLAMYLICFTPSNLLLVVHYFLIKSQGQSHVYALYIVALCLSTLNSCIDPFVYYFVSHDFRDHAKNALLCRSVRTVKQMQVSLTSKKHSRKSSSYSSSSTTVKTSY

[4] = Metabolic stability in human liver microsomes assessed as half life incubated for 60 mins by LC-MS/MS analysis; assay type: ADME, Microsome
[5] = Metabolic stability in human liver microsomes assessed as intrinsic clearance incubated for 60 mins by LC-MS/MS analysis; assay type: ADME, Microsome; settings: 1 h
[6] = Metabolic stability in rat liver microsomes assessed as half life incubated for 60 mins by LC-MS/MS analysis; assay type: ADME, Microsome
How it was run: (§2)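 Human, rat or mouse liver microsomes in potassium phosphate buffer at pH ~7.4, warmed to 37 °C with compound (DMSO stock diluted in acetonitrile). Reaction started with NADPH; no-NADPH negative controls. Aliquots taken at 0 and 60 min, quenched in ice-cold acetonitrile with internal standard, and parent measured by LC/MS/MS. t1/2 = 0.693/k from ln concentration vs time; CLint derived from t1/2. Triplicate; mean ± SD.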

[7] = Metabolic stability in rat liver microsomes assessed as intrinsic clearance incubated for 60 mins by LC-MS/MS analysis; assay type: ADME, Microsome; settings: 1 h; how it was run: as §2
[8] = Metabolic stability in mouse liver microsomes assessed as half life incubated for 60 mins by LC-MS/MS analysis; assay type: ADME, Microsome; how it was run: as §2
[9] = Metabolic stability in mouse liver microsomes assessed as intrinsic clearance incubated for 60 mins by LC-MS/MS analysis; assay type: ADME, Microsome; settings: 1 h; how it was run: as §2
[10] = Cytotoxicity against HEK293T cells assessed as cell viability at 1 uM incubated for 48 hrs by CCK-8 assay; assay type: cell-based, HEK-293T; settings: human, read-out: Activity
How it was run: (§3)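 HEK293 cells in exponential growth, 4000/well, left to adhere overnight, then exposed to three compound concentrations for 48 h. Equal-volume DMSO served as control. CCK-8 added for 2 h at 37 °C in the dark, absorbance read at 450 nm. Viability = OD sample/OD control × 100; mean ± SD, n=3.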

[11] = Cytotoxicity against HEK293T cells assessed as cell viability at 10 uM incubated for 48 hrs by CCK-8 assay; assay type: cell-based, HEK-293T; settings: human, read-out: Activity; how it was run: as §3
[12] = Cytotoxicity against HEK293T cells assessed as cell viability at 20 uM incubated for 48 hrs by CCK-8 assay; assay type: cell-based, HEK-293T; settings: human, read-out: Activity; how it was run: as §3
Platelet [13] = experiment: Antiplatelet activity against AYPGKF-NH2-induced human platelet in platelet rich plasma assessed as inhibition of platelet aggregation at 10 uM by photo-turbidimetry method; assay type: functional, cell-based
How it was run: (§4)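 Human PRP prepared as for the aggregation assay and adjusted to 3×10⁸/mL. Compound preincubated for 5 min at 37 °C, then aggregation triggered by AYPGKF, SFLLRN, collagen, ADP or U46619. Maximum percent inhibition taken from 5 min light-transmittance traces. Mean ± SD, n=3.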

Platelet [14] = experiment: Antiplatelet activity against SFLLRN-NH2-induced human platelet in platelet rich plasma assessed as inhibition of platelet aggregation at 10 uM by photo-turbidimetry method; assay type: functional, cell-based; how it was run: as §4
Platelet [15] = experiment: Antiplatelet activity against collagen-induced human platelet aggregation in platelet in platelet rich plasma assessed as inhibition of platelet aggregation at 10 uM by photo-turbidimetry method; assay type: functional, cell-based; how it was run: as §4
Platelet [16] = experiment: Antiplatelet activity against ADP-induced human platelet aggregation in platelet in platelet rich plasma assessed as inhibition of platelet aggregation at 10 uM by photo-turbidimetry method; assay type: functional, cell-based; how it was run: as §4
Platelet [17] = experiment: Antiplatelet activity against U46619-induced human platelet aggregation in platelet in platelet rich plasma assessed as inhibition of platelet aggregation at 10 uM by photo-turbidimetry method; assay type: functional, cell-based; how it was run: as §4

SMILES: Cc1cc(-c2nc3c(Cl)cc(OCCNS(=O)(=O)c4ccc(C(F)(F)F)cc4)cc3s2)c2ncn(C)c(=O)c2c1
- IC50 [1]: 0.0012 µM
- IC50 [2]: > 3.16 µM
- IC50 [3]: > 1 µM
- half-life [4]: 7.4 h
- CLH [5]: 3.51 mL/min/g
- half-life [6]: 5.38 h
- CLH [7]: 7.73 mL/min/g
- half-life [8]: 7.13 h
- CLH [9]: 12.8 mL/min/g
- viability at 48 h, 1 µM [10]: 87.7%
- viability at 48 h, 10 µM [11]: 76.8%
- viability at 48 h, 20 µM [12]: 61.8%
- Activity (Platelet [13]): Active
- Activity (Platelet [14]): inactive
- Activity (Platelet [15]): inactive
- Activity (Platelet [16]): inactive
- Activity (Platelet [17]): inactive
